Variants at the floor of the assay were thinned out.
B1: tRNA (parent)
chain: GUUCCGUUGGCGUAAUGGUAACGCGUCUCCCUCCUAAGGAGAAGACUGCGGGUUCGAGUCCCGUACGGAACG

Variants of: B1
Assay: yeast fitness relative to wild type (ratio to wild type); higher = fitter; tRNA-Arg(CCU), competitive growth, 37 C, YPD
Procedure, shortened: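 Amplicons of the tRNA-Arg(CCU) gene were sequenced, 100-nucleotide paired-end, from the start population and from each end population of a pooled yeast competition. The competition, in six parallel replicates, lasted 24 hours in YPD at 37°C. Fitness relative to wild type was calculated from changes in genotype frequencies. Genotypes had to have ≥ 100 starting reads, and estimates < 0.5 were set to 0.5.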

Variant	yeast fitness
GUUCCGUUGGCGUAAAGGUAACGCGUCUUCCUCCUAGGGAGAAGACUGCGGGUUCGAGUCCCGUACGGAACG [U16A C29U A37G]	≤ 0.5
GUUGCGUUGGCGUAUUGCUAACCGGUCUCCCUCCUAAGGAGAAGACUGCGGGUUCCAGUCCCGUACGGAGCG [C4G A15U G18C G23C C24G G56C A70G]	0.586
GUUCCGUUGGCGUAAUGGUAACGCGUCUCCCUGCUUAGGAGAAGACUGAGGGUUCGAGUCCCGUACGGAACG [C33G A36U C49A]	≤ 0.5
GUUCCGUUGGCGUAAUGGUAACGCGUGUCCCUCCUAAGGAGAAGACUGCGGGUUCGAGUCCCGUUCGUAACG [C27G A65U G68U]	0.583
GUUCCGUUGGCGUUAUAGUAAUGCGUCUCCCUGCUAAGGAGAAGACUGCGGGUUCGAGUCCCGUACGGAACG [A14U G17A C22U C33G]	0.567
GUUCCGUUGGCGUAAUGGUAACGGGUCUCCCUCCUCAGGAGAAGACUGCGGGUUGGAGUCCCGUACGGAACG [C24G A36C C55G]	0.587
GUUCCGUUGGAGUAAUGGUAACGCGUCUCCGUCCUAAGGAGAAGACUGCGGGUUCGAGUCCCGUACGGAUCG [C11A C31G A70U]	≤ 0.5
GUUUCGUUGGCGUAAUGGUCACGCGUCUCCCUCUUAAGGAGAAGACUGCGGGUUUGAGUCCCGUACGGAACG [C4U A20C C34U C55U]	0.532
GUUCCGUUGGGGUAAUGGUAACGCGUCUCCCUCCUAAGGAGAAGAUUGCGGGUUCGAGUCCCGUUCGGAACG [C11G C46U A65U]	0.561
GUUCCCUUGGCGUAAUGGUAACGGGUCUCCCUCCUAAGGAGAAGACUGCGGGUUCGAGUCCCGUACGGAACG [G6C C24G]	0.686
GUUCCGUUGGCGUAAUGGUAACGUGUCUCCCUCCUAAGGAGAAGACUGCGGGUUCGAGUCCCGUACGGAUCG [C24U A70U]	0.881
GUUCCGUAGGCGUAAUGGUAACGCGUCUCCCUCCUAAGGAGAAGCCUGCGGGUUCGAGUCCCGUACGGAACG [U8A A45C]	0.692
GUUCCGUUGGUGUAAUGAUAACCCGUCUCCCUCUUAAGGAGAAGACUGCGGGUUCGAGUCCCGUACGGAACG [C11U G18A G23C C34U]	≤ 0.5
GUUCCGUUGGCGUAAUGGUAACGCGUAUCCCUCCUAAGGAGAAGAAUGCGGGUUCGAGUCCCGUACGGAACG [C27A C46A]	0.907
GUUCUGUUGGCAUGAUGGUAACGCGUCUCCCUCCUAAGGAGAAGACUGCGGGUUCGUGUCCCGUACGGAACG [C5U G12A A14G A57U]	≤ 0.5
GCUCCGUUGGCGUAAUGGUAACGCGUCUCCCUCCUAAGGAGACGCCUGCGCGUUCGAGUCCCGUACGGAACG [U2C A43C A45C G51C]	≤ 0.5
GUUCCGUUGGGGUUAUGGUAACGCGUCUCCCUCCUAAGGAGAUGACUGCGGAUUCGAGUCCCGUACGCGACG [C11G A14U A43U G52A G68C A69G]	0.636
GUUCAGUUGGCGUAAUGGUAACAUGUCUCCCUCCUAAGGAGAAGACUGCGGGUUCGAGUCCCGUACGGAACG [C5A G23A C24U]	0.561
GUUCCGUUGGCGCAAUGGUAACGCGUCUUCCUCCUAAGGAGAAGACUGCGGGUUCGAGUCCCGUACGGAACG [U13C C29U]	0.831

Variant	yeast fitness
GUUCCGUUGGCGUAAUGGUAACGCGUCUCUCUCCUAAGGAGCAGACUGCGGGUUCGAGUCCGGUAGGGAACG [C30U A42C C62G C66G]	≤ 0.5
GUUCCGUUGGCGUAAUGGUAACGCGUCUCCCUCCUAAAGAGAAGACUGCGGGUUCGAGUCCCGUACGGAUCG [G38A A70U]	0.953
GUUCCGUUGGCGUAAUGGGAACGCAUCUCCCUCCUAAGAAGAAGACUGCGGGUUCGAGUCCCGUACGGAACG [U19G G25A G39A]	0.597
GUUCCGUUGGCGUAAUGGUAACGCGUCACCCUCCUAAGGAGAAGACUGCGGGUUCGAGUUCCGUACGGAACG [U28A C60U]	0.64
GUUCCGUUGGCGUAAUGGUAACGCGUCUCCUUCCUAAGGAGAAGACGGCGGGUUCGAGUCCCGUACCGAACG [C31U U47G G67C]	≤ 0.5
GUUCCGUUGGCGUUAUGGUAACGUGUCUCCCUGCUAAGGAGAAGACUGCGGGUUCGAGUCCCGUUUGGCACG [A14U C24U C33G A65U C66U A69C]	≤ 0.5
GUUCCGUUGGCGUAAUGGUAACGCGUCUCCCUCCUAACGAGAGGACUGCGGGUUCGAGUCCCGUACGGAACG [G38C A43G]	0.643
GUUCCGGUGGCGUAAUGGUAACGCGUCUCCCUCCUAAGGAGAAGACUGCCGGUUCGAGUCCCGUACCGAACG [U7G G50C G67C]	≤ 0.5
GUACCGUUAGCGUAAUGGUAACGCGUCUUCCUCCUAAGGAGAAGACUGCGGGUUCGAGUCCCGUACGGAACG [U3A G9A C29U]	0.751
GAUCCGUUGGCGUAAUGGUUACGCGUCUCACUCCUUAGGAGAAGACUGCGGGUUCGAGUUCCGUACGGCACG [U2A A20U C30A A36U C60U A69C]	≤ 0.5
GUUCCGUUGGCGUGAUGGUAACGCGUCUCCCUCCUAAGGAGAUGACUGCUGGUUCGAGUCCCGUACGCAACG [A14G A43U G50U G68C]	≤ 0.5
GUUCCAUUGGCGUAAUGGUAACGCGUCUCCAUCCUAAGGAGAAGACUGCGGGUUCGAGUCCCGUACGAAACG [G6A C31A G68A]	≤ 0.5
GUUCCGUUGGCGUAAUGGUAACGCGUGUCCCUCCUGAGGAGAAGACUGCGGGUUCGAGUCACGUUCGGAACG [C27G A36G C61A A65U]	≤ 0.5
GUUCGGUUGGCGUAAUGGUAACACGUCUCCCUCCUAAGGAGAAGACUGCGGGUACGAGUCCCGUACGGAACG [C5G G23A U54A]	≤ 0.5
GUUCCGUUGGCGUAAUGGUAACGCGUCUCCCUCCUAAGGAGAAGACUGCGGGUUCGAGUUCCGUACGCAACG [C60U G68C]	0.752
GUGCCGUUGGCGUAAUGGUAACGCGUCUCCCUCCUAAGGAGAAGCCUGCGGGUUCGAGUCCCGUACGGAUCG [U3G A45C A70U]	0.857
GUUCCGUUGGCGUAAUGGUAACGCGUCUCCCUCCUAAGGAGAAAACUGCGGGUUCGAGUCCUGUACGGAACG [G44A C62U]	0.874
GUUCAGUUGGCGAAAUGGUAACGCGUCUCCCUCCUAAGGAGAAGACUGCGGGUUCGAGACCCGGACGGAACG [C5A U13A U59A U64G]	≤ 0.5
GUUCCGUUGGCGUAAUGGUGACGCGUCUCCCUCCUAAGGAGAAGACUGCGGGUUCGAGUCCCGCACGGAACG [A20G U64C]	0.929
